According to PubChem BioAssay:
The source made the active and inactive calls.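 The calls were made as follows, unless noted: active = viability at or under a set limit in both replicates, limit being median viability minus 3 SD (cut at about 48% in these data, passing the limit was not always enough); inconclusive = at or under the limit in just one replicate; inactive = at or above the limit in both replicates.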

Assays:
[1] = Her2 expression decrease, cell viability multiplex – SKBR3 breast tumor cells, AlphaScreen, ATP viability, primary screen (AID 461;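 active = Her2 level under about 52% in both replicate screens, with viability over 70% of control, limit read from the data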;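 as to Her2 level: lower value means less Her2 protein in the cells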;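 as to viability: percent of carrier control wells set as 100% viability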); details: SKBR3 Her2 protein level, 18-24 h, measured here: SKBR3 viability, ATP luminescence, at 10 µM
[2] = target: Receptor tyrosine-protein kinase erbB-2 (Homo sapiens) (UniProt P04626); experiment: as above; details: 18-24 h, at 10 µM, stronger effect = lower value
[3] = reduced viability of SK-BR-3 breast cancer cells – cell-based, 24 h, human, pilot screen (AID 572;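 active = viability at or below 10% of carrier control in both of two separate runs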;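 also: compound exposure lasted between 18 and 24 h rather than exactly 24 h; 100% = carrier-treated control wells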); details: SK-BR-3 viability, CellTiter-Glo luminescence, at 10 µM, stronger effect = lower value
[4] = HUVEC growth inhibition – cell-based, human, primary screen (AID 575;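 active = viability at or below 30% in both replicate assays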;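 also: 100% = median of untreated cell wells with 0.1% DMSO on each plate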); details: HUVEC proliferation, CellTiter-Glo luminescence, 72 h; at 10 µM; stronger effect = lower value
Outline: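 Assay system: Primary human umbilical vein endothelial cells | Quantity: 1250 cells per well | Medium: Supplemented EBM, 2% fetal bovine serum | Detection: CellTiter-Glo luminescence measuring cellular ATP | Read-out: % viability vs DMSO wells | Plate: Collagen-coated 384-well format | Times: 72 h exposure, 37 °C, 5% CO2, 30 min RT equilibration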

[5] = H69AR cell proliferation blockers – human, duplicate replicates, primary screen (AID 580); details: H69AR lung tumor cells viability, ATP luminescence, 72 h; at 10 µM; stronger effect = lower value;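 also: 100% = mean luminescence of untreated wells and 0% = no signal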
[6] = MRP1 drug-resistance reversers in H69AR cells – cell-based, doxorubicin co-treatment, pilot screen (AID 601;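 active = viability loss from added drug above about 55%, and viability with drug at most 40%, in both replicates, limit read from the data, passing the limit was not always enough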); details: CellTiter-Glo, 72 h, at 10 µM; for differential viability (reversal): stronger effect = higher value
[7] = yeast transport mutant growth inhibition pilot in 384-well plates, post-Golgi transport modulator project (AID 636; in the data active = inhibition above about 31%); details: absorbance 615 nm, about 18 h, stronger effect = higher value
[8] = growth suppression of yeast trafficking mutant, preliminary HTS, modulators of trafficking downstream of Golgi apparatus project, 1536-format plate, OD 615 nm (AID 637; in the data active = inhibition above about 30%); details: yeast transport mutant growth, absorbance 615 nm, 18 h; stronger effect = higher value
[9] = H69AR cells + 2 uM doxorubicin, measured here: viability with 2 uM doxorubicin, stronger effect = lower value
[10] = H69AR cells, compound alone cytotoxicity

Sequence of Receptor tyrosine-protein kinase erbB-2 (Homo sapiens) (P04626 whole entry, looked up): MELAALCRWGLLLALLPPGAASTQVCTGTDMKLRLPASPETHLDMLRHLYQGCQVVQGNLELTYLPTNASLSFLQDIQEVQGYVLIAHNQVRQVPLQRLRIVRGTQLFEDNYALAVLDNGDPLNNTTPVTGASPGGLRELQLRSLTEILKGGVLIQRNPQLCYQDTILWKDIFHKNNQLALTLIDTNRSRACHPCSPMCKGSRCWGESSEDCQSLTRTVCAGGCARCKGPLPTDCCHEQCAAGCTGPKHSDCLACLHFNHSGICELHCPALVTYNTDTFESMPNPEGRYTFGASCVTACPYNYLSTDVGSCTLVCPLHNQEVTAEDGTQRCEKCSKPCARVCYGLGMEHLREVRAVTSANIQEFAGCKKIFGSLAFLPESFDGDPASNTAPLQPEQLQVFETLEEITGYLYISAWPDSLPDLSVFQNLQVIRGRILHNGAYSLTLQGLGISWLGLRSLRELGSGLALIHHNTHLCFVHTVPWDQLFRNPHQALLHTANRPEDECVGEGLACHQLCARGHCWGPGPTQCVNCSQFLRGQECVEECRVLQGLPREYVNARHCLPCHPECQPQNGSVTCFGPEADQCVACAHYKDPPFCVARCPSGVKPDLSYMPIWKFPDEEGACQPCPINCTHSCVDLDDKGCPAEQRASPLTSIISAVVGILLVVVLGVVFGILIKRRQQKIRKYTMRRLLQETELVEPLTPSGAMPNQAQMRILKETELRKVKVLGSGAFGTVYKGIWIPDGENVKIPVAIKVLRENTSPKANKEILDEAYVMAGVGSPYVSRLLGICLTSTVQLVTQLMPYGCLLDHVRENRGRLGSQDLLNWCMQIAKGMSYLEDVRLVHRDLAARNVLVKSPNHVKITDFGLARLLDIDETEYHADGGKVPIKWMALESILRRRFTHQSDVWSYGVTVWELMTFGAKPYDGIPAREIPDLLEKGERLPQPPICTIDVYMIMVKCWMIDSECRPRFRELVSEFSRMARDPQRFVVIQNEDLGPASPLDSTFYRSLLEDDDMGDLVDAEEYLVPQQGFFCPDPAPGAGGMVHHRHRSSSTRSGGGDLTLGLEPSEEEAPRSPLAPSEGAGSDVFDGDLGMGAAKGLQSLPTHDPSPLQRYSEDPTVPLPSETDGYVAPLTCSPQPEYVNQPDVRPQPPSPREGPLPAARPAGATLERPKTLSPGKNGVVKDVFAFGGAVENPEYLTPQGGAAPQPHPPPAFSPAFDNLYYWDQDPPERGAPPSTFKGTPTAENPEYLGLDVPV

In the case of `O=C(CCCn1c(=S)[nH]c2cc3c(cc2c1=O)OCO3)N1CCN(c2ccccc2F)CC1`, the viability [1] is reported as 77%, the Her2 level [2] is reported as 95% (inactive) and the viability [3] is reported as 77% (inactive). The viability [4] was 68% (inactive), the viability [5] was 83.7% (inactive) and the differential viability (reversal) ([6]; H69AR cells + 2 uM doxorubicin) was -9.88% (inactive). The viability [6, 9] was 93.6%, the viability [6, 10] was 83.7% and the inhibition [7] was -4.32% (inactive). The inhibition [8] was -2.95% (inactive).
For `CCCc1cc(Nc2cccc(OC)c2)n2ncnc2n1`, the viability [1] was 83%, the Her2 level [2] was 129% (inactive) and the viability [3] was 83% (inactive). For the same molecule, the viability [4] was 94.6% (inactive), the viability [5] was 81.2% (inactive) and the differential viability (reversal) ([6]; H69AR cells + 2 uM doxorubicin) was -0.635% (inactive). For the same molecule, the viability [6, 9] was 81.8%, the viability [6, 10] was 81.2% and the inhibition [7] was -4.1% (inactive). The inhibition [8] was -5% (inactive).
For `Cc1ccc(-c2nnc(-c3ccc(Br)cc3)o2)o1`, the viability [1] was 100%, the Her2 level [2] was 93.5% (inactive) and the viability [3] was 100% (inactive). For the same molecule, the viability [4] was 99.9% (inactive), the viability [5] was 86.1% (inactive) and the differential viability (reversal) ([6]; H69AR cells + 2 uM doxorubicin) was 1.58% (inactive). The viability [6, 9] was 84.5%, the viability [6, 10] was 86.1% and the inhibition [7] was -5.87% (inactive). The inhibition [8] was -1.64% (inactive).
In the case of `O=C(NC1CCCCCC1)C1CCCN(S(=O)(=O)c2cccs2)C1` (stereo not given), the viability [1] is reported as 90%, the Her2 level [2] is reported as 118% (inactive) and the viability [3] is reported as 90% (inactive). For the same molecule, the viability [4] was 101% (inactive), the viability [5] was 105% (inactive) and the differential viability (reversal) ([6]; H69AR cells + 2 uM doxorubicin) was 17.6% (inactive). For the same molecule, the viability [6, 9] was 87.8%, the viability [6, 10] was 105% and the inhibition [7] was -0.92% (inactive). The inhibition [8] was -6.5% (inactive).
For `CCOc1ccccc1N(C(=O)c1ccco1)C(C(=O)NC1CCCC1)c1cccnc1` (stereo not given), the viability [1] was 84%, the Her2 level [2] was 104% (inactive) and the viability [3] was 84% (inactive). The viability [4] was 101% (inactive), the viability [5] was 90.5% (inactive) and the differential viability (reversal) ([6]; H69AR cells + 2 uM doxorubicin) was -6.1% (inactive). The viability [6, 9] was 96.6%, the viability [6, 10] was 90.5% and the inhibition [7] was -1.78% (inactive). For the same molecule, the inhibition [8] was -2.54% (inactive).
With `CCSc1nc2ccccc2n1CCC(=O)O` the viability [1] was 99%, the Her2 level [2] was 91.5% (inactive) and the viability [3] was 99% (inactive). For the same molecule, the viability [4] was 101% (inactive), the viability [5] was 109% (inactive) and the differential viability (reversal) ([6]; H69AR cells + 2 uM doxorubicin) was 15.9% (inactive). The viability [6, 9] was 93.4%, the viability [6, 10] was 109% and the inhibition [7] was -5.21% (inactive). For the same molecule, the inhibition [8] was 1.11% (inactive).
For `CC(C)COc1ccc(C(=O)OCCN2CCOCC2)cc1`, the viability [1] was 98.5%, the Her2 level [2] was 101% (inactive) and the viability [3] was 98.5% (inactive). For the same molecule, the viability [4] was 118% (inactive), the viability [5] was 98.2% (inactive) and the differential viability (reversal) ([6]; H69AR cells + 2 uM doxorubicin) was 2.9% (inactive). The viability [6, 9] was 95.3%, the viability [6, 10] was 98.2% and the inhibition [7] was -2.86% (inactive). The inhibition [8] was -3.65% (inactive).
In the case of `Cn1c(=O)c2c(-c3ccncc3)c3c(nc2n(C)c1=O)-c1ccccc1C3=O`, the viability [1] is reported as 94%, the Her2 level [2] is reported as 104% (inactive) and the viability [3] is reported as 94% (inactive). The viability [4] was 98.4% (inactive), the viability [5] was 95% (inactive) and the differential viability (reversal) ([6]; H69AR cells + 2 uM doxorubicin) was 2.95% (inactive). The viability [6, 9] was 92%, the viability [6, 10] was 95% and the inhibition [7] was -1.6% (inactive). The inhibition [8] was 9.37% (inactive).
In the case of `O=C(Cn1c(C(=O)NCC2CCCO2)cc2sccc21)c1ccccc1` (stereo not given), the viability [1] is reported as 94.5%, the Her2 level [2] is reported as 100% (inactive) and the viability [3] is reported as 94.5% (inactive). For the same molecule, the viability [4] was 101% (inactive), the viability [5] was 90.3% (inactive) and the differential viability (reversal) ([6]; H69AR cells + 2 uM doxorubicin) was 7.12% (inactive). For the same molecule, the viability [6, 9] was 83.2%, the viability [6, 10] was 90.3% and the inhibition [7] was -1.56% (inactive). The inhibition [8] was -5.56% (inactive).
For `Cc1ccc(S(=O)(=O)Cn2nnnc2CN(Cc2ccco2)Cc2cccs2)cc1`, the viability [1] was 91.5%, the Her2 level [2] was 97.5% (inactive) and the viability [3] was 91.5% (inactive). For the same molecule, the viability [4] was 104% (inactive), the viability [5] was 80.6% (inactive) and the differential viability (reversal) ([6]; H69AR cells + 2 uM doxorubicin) was 4.66% (inactive). For the same molecule, the viability [6, 9] was 75.9%, the viability [6, 10] was 80.6% and the inhibition [7] was -5.87% (inactive). The inhibition [8] was -7.87% (inactive).
With `CC(C)(C)c1ccc(OCC(=O)O)cc1` the viability [1] was 102%, the Her2 level [2] was 96.5% (inactive) and the viability [3] was 102% (inactive). The viability [4] was 108% (inactive), the viability [5] was 104% (inactive) and the differential viability (reversal) ([6]; H69AR cells + 2 uM doxorubicin) was 13.4% (inactive). The viability [6, 9] was 91%, the viability [6, 10] was 104% and the inhibition [7] was -5.73% (inactive). The inhibition [8] was 8.69% (inactive).
With `COc1ccccc1CC(NC(C)=O)C(=O)NC1CCN(c2nnnn2-c2ccccc2)CC1` (stereo not given) the viability [1] was 97%, the Her2 level [2] was 102% (inactive) and the viability [3] was 97% (inactive). For the same molecule, the viability [4] was 94.8% (inactive), the viability [5] was 96.5% (inactive) and the differential viability (reversal) ([6]; H69AR cells + 2 uM doxorubicin) was -1.01% (inactive). The viability [6, 9] was 97.5%, the viability [6, 10] was 96.5% and the inhibition [7] was -0.95% (inactive). The inhibition [8] was 0% (inactive).
For `O=C(C1CCCO1)N1CCc2ccccc21` (stereo not given), the viability [1] was 85%, the Her2 level [2] was 92.5% (inactive) and the viability [3] was 85% (inactive). For the same molecule, the viability [4] was 94% (inactive), the viability [5] was 92.4% (inactive) and the differential viability (reversal) ([6]; H69AR cells + 2 uM doxorubicin) was -5.42% (inactive). The viability [6, 9] was 97.8%, the viability [6, 10] was 92.4% and the inhibition [7] was -4.8% (inactive). The inhibition [8] was -0.32% (inactive).
With `CCOC(=O)c1sc2nc(SCC#N)n(CCCN3CCCC3=O)c(=O)c2c1C` the viability [1] was 80.5%, the Her2 level [2] was 73% (inactive) and the viability [3] was 80.5% (inactive). The viability [4] was 68% (inactive), the viability [5] was 75.8% (inactive) and the differential viability (reversal) ([6]; H69AR cells + 2 uM doxorubicin) was -8.2% (inactive). For the same molecule, the viability [6, 9] was 84%, the viability [6, 10] was 75.8% and the inhibition [7] was -5% (inactive). The inhibition [8] was -1.48% (inactive).
